Marks after values point to notes of the source that are not given here.
Assays:
[1] = system: SV40 strain Pa-57; assay: SV40 assay: SV40 replication in Vero cells, viral DNA by qPCR; assay type: cell-based; settings: ratio proportional to viral DNA per cell
Summary of the method: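 Vero cells at 2 × 10^4 cells/well were allowed to adhere for 4 h. They were infected with SV40 strain Pa-57 at MOI 0.1 for 2 h. Inoculum was removed and test compound added at 100 to 0.003 μM for 3 days. SV40 DNA was read by qPCR, and growth by MTS in parallel on uninfected cells. The SV40 DNA/MTS ratio was expressed as % of untreated control.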

[2] = Bone marrow toxicity assay, granulocyte/macrophage progenitors; assay type: cell-based; settings: human, granulocyte/macrophage bone marrow progenitor cells
[3] = system: HKC/HPV16 cells; assay: Growth of HKC/HPV16 cells, MTS; assay type: cell-based, human
[4] = Bone marrow toxicity assay, erythroid progenitors; assay type: cell-based; settings: human, erythroid bone marrow progenitor cells
[5] = system: HPV; assay: Viral DNA levels in the three HPV-infected cell lines; assay type: cell-based; settings: read-out: K values, viral DNA levels
[6] = system: HSV-1; assay: HSV-1 infection in Vero cells; assay type: cell-based
[7] = system: episomal HPV-16 DNA; assay: Hybrid capture assay for HPV16 DNA in W12-20850 cells; assay type: cell-based
Summary of the method: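 W12-20850 cells seeded at 7.5 × 10^3/well onto compound (100 to 0.001 μM), 4 days at 37 °C, 5% CO2. MTS growth read, then same cells lysed in 0.2N NaOH/1% Igepal. Episomal HPV-16 DNA measured by hybrid capture: 90 °C 6.5 min, 42 °C overnight, anti-digoxigenin HRP, chemiluminescence. HPV DNA/MTS ratio expressed as % of untreated control. Fit to modified Hill equation.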

[8] = system: W12 cells; assay: mRNA measurement by RT-qPCR in W12 cells; assay type: cell-based, human; settings: W12 cells
Summary of the method: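 RNA was taken 0, 24 and 48 h after adding test compound; W12 cells were grown in 75 cm² flasks and washed in chilled PBS. 546 Pathway Set genes were run in quadruplicate by RT-qPCR: 10 μl reactions, primers 900 nM, probes 100 nM final. Ct was normalised to GAPDH, with dCt = Ct(control) − Ct(treated) and a two-sided t-test. Fold change was F = 2^dCt where p ≤ 0.05.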

[9] = 10 nM, 24 h, not significantly different from 1

Question: What does the source list for `O=C(N[C@@H]1CCCc2c1[nH]c1ccc(Cl)cc21)c1ccccn1` [GSK983, N-[(1R)-6-Chloro-2,3,4,9-tetrahydro-1H-carbazol-1-yl]-2-pyridinecarboxamide]?
Answer: Imax for reduction of the ratio SV40 DNA / MTS activity of Vero cells [1]: 79 ± 2%; K for reduction of the ratio SV40 DNA / MTS activity of Vero cells [1]: 12 ± 2 nM; CC50 [2]: 160000 nM; Imax, Growth, MTS ([3]; HKC/HPV16): 59 ± 1%; EC50 ([3]; Homo sapiens, read-out: K, Growth, MTS): 3 ± 0.4 nM; CC50 [4]: > 10000 nM; EC50 [5]: 2 to 5 nM; Susceptibility of HSV-1 ([6]; at concentrations below 1 μM): not susceptible; Inhibition of HSV-1 infection in Vero cells ([6]; concentration range 1 nM to 100 μM): 50% inhibition in the micromolar range; Imax, Ratio, HPV DNA/MTS ([7]; W12-20850): 90 ± 2%; K, Ratio, HPV DNA/MTS ([7]; W12-20850): 4.9 ± 0.5 nM; EC50 ([7]; read-out: K, DNA, hybrid capture, W12-20850, HPV type 16, 4 days): 4.5 ± 0.3 nM; Expression of IFI6, IFI44 and IRF9 [8]: strongly induced; Fold increase due to GSK983, CPT1B mRNA ([8]; 10 nM, 24 h): 2.2 fold; Fold increase due to GSK983, IFI16 mRNA ([8]; 10 nM, 24 h): 5.2 fold; Fold increase due to GSK983, IFI44 mRNA ([8]; 10 nM, 24 h): 2.9 fold; Fold increase due to GSK983, IFIT1 mRNA ([8]; 10 nM, 24 h): 2.6 fold; Fold increase due to GSK983, ISG15 mRNA ([8]; 10 nM, 24 h): 2.5 fold; Fold increase due to GSK983, OAS2 mRNA ([8]; 10 nM, 24 h): 2.1 fold; Fold increase due to GSK983, OASL mRNA ([8]; 10 nM, 24 h): 1.8 fold; Fold increase due to GSK983, TNFSF10 mRNA ([8]; 10 nM, 24 h): 3.7 fold; Fold increase due to GSK983, CCL5 mRNA [8, 9]: 7.9 ^b fold; Fold increase due to GSK983, COL10A1 mRNA [8, 9]: 0.8 ^b fold; Fold increase due to GSK983, CSF2 mRNA [8, 9]: 1.5 ^b fold; Fold increase due to GSK983, DCN mRNA [8, 9]: 1.5 ^b fold; Fold increase due to GSK983, DMPK mRNA [8, 9]: 0.9 ^b fold; Fold increase due to GSK983, ERN2 mRNA [8, 9]: 0.7 ^b fold; Fold increase due to GSK983, FMOD mRNA [8, 9]: 1.0 ^b fold; Fold increase due to GSK983, IFI6 mRNA [8, 9]: 1.1 ^b fold; Fold increase due to GSK983, IL6 mRNA [8, 9]: 2.5 ^b fold; Fold increase due to GSK983, IL8 mRNA [8, 9]: 1.8 ^b fold; Fold increase due to GSK983, IRF9 mRNA [8, 9]: 1.0 ^b fold; Fold increase due to GSK983, LIFR mRNA [8, 9]: 2.1 ^b fold; Fold increase due to GSK983, LRP1 mRNA [8, 9]: 1.2 ^b fold; Fold increase due to GSK983, NR1H3 mRNA [8, 9]: 0.6 ^b fold; Fold increase due to GSK983, OAS1 mRNA [8, 9]: 1.1 ^b fold; Fold increase due to GSK983, SNAP25 mRNA [8, 9]: 1.2 ^b fold; Fold increase due to GSK983, TLR5 mRNA [8, 9]: 1.9 ^b fold; Fold increase due to GSK983, CCL5 mRNA ([8]; 10 nM, 48 h): 41.5 fold; Fold increase due to GSK983, CEL mRNA ([8]; 10 nM, 48 h): 14.1 fold; Fold increase due to GSK983, COL10A1 mRNA ([8]; 10 nM, 48 h): 2.0 fold; Fold increase due to GSK983, CPT1B mRNA ([8]; 10 nM, 48 h): 2.2 fold; Fold increase due to GSK983, CSF2 mRNA ([8]; 10 nM, 48 h): 1.7 fold; Fold increase due to GSK983, DCN mRNA ([8]; 10 nM, 48 h): 2.1 fold; Fold increase due to GSK983, DMPK mRNA ([8]; 10 nM, 48 h): 2.1 fold; Fold increase due to GSK983, ERN2 mRNA ([8]; 10 nM, 48 h): 2.6 fold; Fold increase due to GSK983, FMOD mRNA ([8]; 10 nM, 48 h): 1.5 fold; Fold increase due to GSK983, IFI6 mRNA ([8]; 10 nM, 48 h): 2.2 fold; Fold increase due to GSK983, IFI16 mRNA ([8]; 10 nM, 48 h): 1.6 fold; Fold increase due to GSK983, IFI44 mRNA ([8]; 10 nM, 48 h): 2.7 fold; Fold increase due to GSK983, IFIT1 mRNA ([8]; 10 nM, 48 h): 2.0 fold; Fold increase due to GSK983, IL6 mRNA ([8]; 10 nM, 48 h): 1.8 fold; Fold increase due to GSK983, IL8 mRNA ([8]; 10 nM, 48 h): 1.4 fold; Fold increase due to GSK983, IRF3 mRNA ([8]; 10 nM, 48 h): 1.3 fold; Fold increase due to GSK983, ISG15 mRNA ([8]; 10 nM, 48 h): 3.0 fold; Fold increase due to GSK983, LIFR mRNA ([8]; 10 nM, 48 h): 1.5 fold; Fold increase due to GSK983, LRP1 mRNA ([8]; 10 nM, 48 h): 3.5 fold; Fold increase due to GSK983, NR1H3 mRNA ([8]; 10 nM, 48 h): 1.8 fold; Fold increase due to GSK983, OAS1 mRNA ([8]; 10 nM, 48 h): 1.7 fold; Fold increase due to GSK983, OAS2 mRNA ([8]; 10 nM, 48 h): 1.8 fold
